Measurements of several laboratories.
Protocols differ between the studies behind these lines.
Target: Serine/threonine-protein kinase A-Raf (ARAF, Homo sapiens, UniProt P10398)
Sequence (P10398 1-606, as in one of the studies): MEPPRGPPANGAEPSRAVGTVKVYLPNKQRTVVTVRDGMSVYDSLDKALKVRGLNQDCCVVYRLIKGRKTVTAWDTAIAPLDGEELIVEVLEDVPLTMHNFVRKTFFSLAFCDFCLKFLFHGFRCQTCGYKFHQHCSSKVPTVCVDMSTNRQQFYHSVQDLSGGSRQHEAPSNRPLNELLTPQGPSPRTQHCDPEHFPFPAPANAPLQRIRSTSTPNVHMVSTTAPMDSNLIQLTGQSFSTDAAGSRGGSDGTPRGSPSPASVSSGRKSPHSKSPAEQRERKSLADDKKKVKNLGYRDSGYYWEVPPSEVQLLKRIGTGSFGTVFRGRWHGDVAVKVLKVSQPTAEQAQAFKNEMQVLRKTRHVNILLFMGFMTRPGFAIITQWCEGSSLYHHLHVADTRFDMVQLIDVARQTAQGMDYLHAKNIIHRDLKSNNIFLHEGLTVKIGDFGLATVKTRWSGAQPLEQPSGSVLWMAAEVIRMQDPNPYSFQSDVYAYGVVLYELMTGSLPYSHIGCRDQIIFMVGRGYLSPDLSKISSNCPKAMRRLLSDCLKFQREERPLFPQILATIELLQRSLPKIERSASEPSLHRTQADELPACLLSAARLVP

`CCN1CCN(Cc2ccc(NC(=O)c3ccc(C)c(Oc4ccnc5[nH]ccc45)c3)cc2C(F)(F)F)CC1` has an inhibition of -85.6% (target engagement in cells, inhibitor, chemoproteomics; A-375; 5 µM).
The remaining activity of `O=C(Nc1cnn(-c2csc(C(=O)NC3COC3)c2)c1)Nc1c(F)cccc1Cl` is reported as 94.4% (enzyme activity, inhibitor; 5 µM).
With `CN1CC(Oc2cnc(C#N)cc2-c2ccn3nc(NC(=O)C4CC4)cc3c2)C1` the inhibition was 1% (enzyme activity, inhibitor; 1 µM).
The remaining activity of `COc1cc(Cl)c(C(=O)N[C@@H](CN[C@H]2CC[C@@H](N)CC2)Cc2ccc(C#N)cc2)cc1-c1ccc(CN[C@H](C)c2ccc(C)cc2)o1` is reported as 101% (enzyme activity, inhibitor; 1 µM).
With `COc1cccc2c(NCc3ccccc3)nc(-n3c(N)nc4ccccc43)nc12` the inhibition was -7.3% (target engagement in cells, inhibitor, chemoproteomics; 20 mM).
For `Cc1sc(C(=O)NC2COC2)cc1-n1cc(NC(=O)Nc2c(F)cccc2Cl)cn1`, the remaining activity was 84.1% (enzyme activity, inhibitor; 10 µM).
For `O=C1NC(=O)c2cc(Nc3ccc(F)cc3)c(Nc3ccc(F)cc3)cc21`, the remaining signal was 90.7% (cell-free assay; 0.5 µM).
With `CCCCNc1ncc2c(-c3ccc(F)cc3)nn(C[C@H]3CC[C@H](N)CC3)c2n1` the inhibition was 32.9% (target engagement in cells, inhibitor, chemoproteomics; 20 mM).
The remaining signal of `CNC(=O)c1cc(Oc2ccc(NC(=O)Nc3ccc(Cl)c(C(F)(F)F)c3)cc2)ccn1` is reported as 7.04% (cell-free assay; 0.5 µM).
With `CC(C)(O)[C@H]1CC[C@H](Nc2ccc3ncc(-c4cccc(C(F)(F)F)c4)n3n2)CC1` the remaining activity was 96.9% (enzyme activity, inhibitor; 1 µM).
`CCN1CCN(Cc2ccc(NC(=O)c3ccc(C)c(/C=C/c4cnc5[nH]ccc5c4OC)c3)cc2C(F)(F)F)CC1` gave an inhibition of -68.8% (target engagement in cells, inhibitor, chemoproteomics; A-375; 0.5 µM).
With `Cc1cc(NC(=O)c2cccc3cc(-c4cccc5[nH]nc(N)c45)ccc23)ccc1F` the activity vs control was 98% (enzyme activity, inhibitor; 0.1 µM).
